Drawing on ChEMBL document CHEMBL5712087, “Targeting bromodomain-containing protein 4 (BRD4) inhibits MYC expression in colorectal cancer cells” (Neoplasia, 2019), this text covers Activity for two compounds.

In experiment [1] the target is T1, Protein cereblon/Bromodomain-containing protein 4 (Homo sapiens) (UniProt O60885+Q96SW2). Briefly: PROTAC activity at BRD4/Cereblon in human LS174T cells assessed as BRD4 protein degradation at 1 uM for 2 hrs by Immunofluorescence analysis.
In experiment [2] the target is T1, Protein cereblon/Bromodomain-containing protein 4 (Homo sapiens). Briefly: PROTAC activity at BRD4/Cereblon in human Caco-2 cells assessed as decrease in BRD4 protein degradation at 5 to 10 uM for 24 hrs by Western blot analysis. The conditions noted are these: dose 5-10 µM. It counts as cell-based. Put shortly:
(§1)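 Eight CRC lines exposed 24 h to PROTAC at 5 or 10 µM (stocks 2 mM in DMSO, diluted in PBS or medium). Lysis in RIPA with protease/phosphatase inhibitors and 2.5 mmol/l DTT; 15 µg protein on 10% SDS-PAGE, semi-dry transfer to nitrocellulose. Anti-BRD4 or anti-MYC at 1:1,000 overnight at 4 °C; GAPDH or β-actin loading control; chemiluminescence.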

Experiment [3] has the same target. The experiment is described as follows: PROTAC activity at BRD4/Cereblon in human LS174T-dbet1 resistant cells assessed as MYC protein expression at 500 to 1000 nM for 24 hrs by Western blot analysis. It counts as cell-based. The conditions noted are these: dose 500-1000 nM. (In general: A western blot detects proteins with antibodies after separation by electrophoresis.)

Experiment [4] shares this target. Briefly: PROTAC activity at BRD4/Cereblon in human LS174T cells assessed as BRD4 protein degradation at 250 to 500 nM pretreated with thalidomide for 4 hrs by Western blot analysis. It counts as cell-based. Particulars: dose 250-500 nM.
For experiment [5] the target is unchanged. The experiment is described as follows: PROTAC activity at BRD4/Cereblon in human LS174T cells assessed as complete BRD4 protein degradation at […] for 24 hrs by Western blot analysis. It is filed as cell-based. The procedure, abridged: (§2)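 Cells treated 24 h across 1 nM–10 µM range (fibroblasts at 500/1000 nM). Immunoblot: RIPA lysate with 2.5 mmol/l DTT, 15 µg per lane on 10% SDS-PAGE, nitrocellulose, 5% milk block 1 h. BRD4 or MYC primary 1:1,000 overnight at 4 °C, HRP secondary 1:10,000 for 60 min; GAPDH/β-actin loading control; ECL detection.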

For experiment [6] the target is unchanged. The experiment is described as follows: PROTAC activity at BRD4/Cereblon in human SW480 cells assessed as decrease in MYC protein expression at 5 to 10 uM for 24 hrs by Western blot analysis. It is filed as cell-based. Particulars: dose 5-10 µM. The procedure, abridged: as §1
For experiment [7] the target is unchanged. Briefly: PROTAC activity at BRD4/Cereblon in human DLD-1 cells assessed as decrease in BRD4 protein degradation at 5 to 10 uM for 24 hrs by Western blot analysis. It is filed as cell-based. The conditions noted are these: dose 5-10 µM. Put shortly: as §1
Experiment [8] shares this target. Briefly: PROTAC activity at BRD4/Cereblon in human LS174T cells assessed as decrease in MYC protein expression at 5 to 10 uM for 24 hrs by Western blot analysis. It counts as cell-based. Particulars: dose 5-10 µM. The procedure, abridged: as §1
The target is the same in experiment [9]. Briefly: PROTAC activity at BRD4/Cereblon in human fibroblast cells assessed as effect on MYC protein expression at 500 to 1000 nM for 24 hrs by Western blot analysis. It is filed as cell-based. Particulars: dose 500-1000 nM. The procedure, abridged: as §2
Experiment [10] deals with T2, von Hippel-Lindau disease tumor suppressor/Bromodomain-containing protein 4 (Homo sapiens) (UniProt O60885+P40337). Briefly: PROTAC activity at BRD4/VHL E3 ligase in human HCT116 p53-/- cells assessed as decrease in MYC protein expression at 5 to 10 uM for 24 hrs by Western blot analysis. It counts as cell-based. Particulars: HCT-116, dose 5-10 µM. Put shortly:
as §1

Experiment [11] addresses T2, von Hippel-Lindau disease tumor suppressor/Bromodomain-containing protein 4 (Homo sapiens). The experiment is described as follows: PROTAC activity at BRD4/VHL E3 ligase in human Caco-2 cells assessed as decrease in MYC protein expression at 5 to 10 uM for 24 hrs by Western blot analysis. Particulars: dose 5-10 µM. It is filed as cell-based. Put shortly: as §1
The target is the same in experiment [12]. Briefly: PROTAC activity at BRD4/VHL E3 ligase in human fibroblast cells assessed as effect on MYC protein expression at 100 to 250 nM for 24 hrs by Western blot analysis. It counts as cell-based. Particulars: dose 100-250 nM. The procedure, abridged: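 Normal human dermal fibroblasts in 10% FCS medium were treated with 100 or 250 nM PROTAC. BRD4 and MYC protein were assessed by western blot (15 µg RIPA lysate, 10% SDS-PAGE, primary 1:1,000 overnight at 4 °C), with GAPDH/β-actin as loading control.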

Experiment [13] has the same target. The experiment is described as follows: PROTAC activity at BRD4/VHL E3 ligase in human LS174T cells assessed as BRD4 protein degradation at 100 to 500 nM pretreated with proteasome inhibitor MG132 for 4 hrs by Western blot analysis. It counts as cell-based. Particulars: dose 100-500 nM. The procedure, abridged:
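LS174t cells were pre-incubated for 4 h with the proteasome inhibitor MG132 (10 mM DMSO stock) before PROTAC addition. BRD4 was then immunoblotted from RIPA lysates (15 µg, 10% SDS-PAGE, nitrocellulose, primary 1:1,000 overnight at 4 °C), with GAPDH/β-actin as loading control.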

For experiment [14] the target is unchanged. The experiment is described as follows: PROTAC activity at BRD4/VHL E3 ligase in human LS174T cells assessed as BRD4 protein degradation at 250 nM for 2 hrs by Western blot analysis. It is filed as cell-based. The procedure, abridged: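 LS174t cells were exposed to PROTAC for 2 h. For washout, the PROTAC was removed by changing the culture medium and cells were harvested 22 h later. BRD4 was assessed by western blot (15 µg lysate, 10% SDS-PAGE, chemiluminescence), normalised against GAPDH/β-actin.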

Experiment [15] shares this target. Briefly: PROTAC activity at BRD4/VHL E3 ligase in human HCT116 p53+/+ cells assessed as decrease in BRD4 protein degradation at 5 to 10 uM for 24 hrs by Western blot analysis. It is filed as cell-based. The conditions noted are these: HCT-116, dose 5-10 µM. The procedure, abridged:
as §1

For experiment [16] the target is unchanged. The experiment is described as follows: PROTAC activity at BRD4/VHL E3 ligase in human DLD-1 cells assessed as decrease in MYC protein expression at 5 to 10 uM for 24 hrs by Western blot analysis. It is filed as cell-based. The conditions noted are these: dose 5-10 µM. Put shortly:
as §1

For experiment [17] the target is unchanged. Briefly: PROTAC activity at BRD4/VHL E3 ligase in human LS174T dbet1 resistant cells assessed as MYC mRNA level at 500 to 1000 nM for 24 hrs by RT-qPCR analysis. It counts as cell-based. The conditions noted are these: dose 500-1000 nM. Put shortly: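 Resistant LS174t cells were derived by four months' exposure to rising dBET1 concentrations, with outgrowing cells expanded. Resistant and parental cells were then treated and analysed for BRD4 and MYC protein by western blot (GAPDH/β-actin control) and for MYC mRNA by qPCR normalised to PPIA/ACTB (ΔΔCq).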
In general terms: Quantitative PCR measures a nucleic acid by following its amplification.

Experiment [18] has the same target. The experiment is described as follows: PROTAC activity at BRD4/VHL E3 ligase in human HCT116 p53+/+ cells assessed as decrease in MYC protein expression at 5 to 10 uM for 24 hrs by Western blot analysis. It is filed as cell-based. The conditions noted are these: HCT-116, dose 5-10 µM. Put shortly:
as §1

Experiment [19] shares this target. The experiment is described as follows: PROTAC activity at BRD4/VHL E3 ligase in human COLO 320 cells assessed as decrease in BRD4 protein degradation at 5 to 10 uM for 24 hrs by Western blot analysis. It is filed as cell-based. Particulars: dose 5-10 µM. The procedure, abridged: as §1
Experiment [20] has the same target. Briefly: PROTAC activity at BRD4/VHL E3 ligase in human SW480 cells assessed as decrease in MYC protein expression at 5 to 10 uM for 24 hrs by Western blot analysis. It is filed as cell-based. Particulars: dose 5-10 µM. The procedure, abridged:
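Eight CRC lines, including LS174t (RPMI 1640) and SW480 (DMEM/HamsF12), all with 10% FCS, were treated with PROTAC at 5 and 10 µM. BRD4 and MYC proteins were detected by immunoblot (RIPA lysate, 15 µg, 10% gel, primary 1:1,000 overnight at 4 °C), with GAPDH/β-actin as loading control.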

Active and inactive are the calls of the source. The calls are words filed in the database; no cut-off is given here.

T1 sequence (Q96SW2 whole entry, looked up, other chains not shown): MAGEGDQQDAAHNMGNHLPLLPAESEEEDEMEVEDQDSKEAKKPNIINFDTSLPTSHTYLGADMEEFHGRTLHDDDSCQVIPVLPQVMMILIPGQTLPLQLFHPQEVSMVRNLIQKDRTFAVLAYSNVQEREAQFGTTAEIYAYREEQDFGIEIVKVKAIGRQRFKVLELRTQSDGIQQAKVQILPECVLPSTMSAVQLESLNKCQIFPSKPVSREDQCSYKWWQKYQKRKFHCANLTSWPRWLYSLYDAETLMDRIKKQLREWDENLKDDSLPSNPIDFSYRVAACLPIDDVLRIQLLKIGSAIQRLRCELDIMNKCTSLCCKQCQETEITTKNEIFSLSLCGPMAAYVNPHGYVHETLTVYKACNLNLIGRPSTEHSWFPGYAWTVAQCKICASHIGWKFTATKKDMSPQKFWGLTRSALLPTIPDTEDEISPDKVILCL
T2 sequence (P40337 whole entry, looked up, other chains not shown): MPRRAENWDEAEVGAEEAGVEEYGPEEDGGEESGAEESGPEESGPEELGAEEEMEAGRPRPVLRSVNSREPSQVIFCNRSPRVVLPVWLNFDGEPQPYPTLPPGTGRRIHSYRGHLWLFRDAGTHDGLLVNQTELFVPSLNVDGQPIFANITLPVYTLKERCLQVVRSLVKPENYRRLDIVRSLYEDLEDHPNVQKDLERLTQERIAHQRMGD

Regarding `Cc1sc2c(c1C)C(c1ccc(Cl)cc1)=N[C@@H](CC(=O)NCCCCNC(=O)COc1cccc3c1C(=O)N(C1CCC(=O)NC1=O)C3=O)c1nnc(C)n1-2` (stereo not given in full), the result in [1], in [2], in experiment [5], in experiment [7] and in experiment [8] was Active. Further, the result in experiment [3], in experiment [4], in experiment [6] and in experiment [9] was inactive.

Consider `Cc1ncsc1-c1ccc(CNC(=O)[C@@H]2C[C@@H](O)CN2C(=O)[C@@H](NC(=O)COCCOCCOCCNC(=O)C[C@@H]2N=C(c3ccc(Cl)cc3)c3c(sc(C)c3C)-n3c(C)nnc32)C(C)(C)C)cc1`, for which the outcome in [10], in experiment [11], in [14], in experiment [15], in experiment [17] and in experiment [18] was Active. Also, the result in experiment [19] and in experiment [20] was Active. Also, the outcome in experiment [12], in experiment [13] and in experiment [16] was inactive.
